Experimental data as given in ChEMBL document CHEMBL2016441, “Discovery and structural development of small molecules that enhance transport activity of bile salt export pump mutant associated with progressive familial intrahepatic cholestasis type 2” (Bioorg Med Chem, 2012).

What was measured:
Bile salt export pump [1] = target: T1, Bile salt export pump (Homo sapiens, UniProt O95342, E297G); test: (§1) Restoration of human BSEP E297G mutant trafficking to cell membrane in MDCK2 cells co-expressing NTCP assessed as increase in [3H]taurocholate transport measuring apparent efflux clearance across the apical membrane at 1 mM preincubated for 24 hrs prior incubation with [3H]taurocholate measured after 2 hrs by transcellular transport assay relative to control; type: cell-based; conditions: mdck2, 2 h, 1000 µM
T1 sequence (O95342 whole entry E297G): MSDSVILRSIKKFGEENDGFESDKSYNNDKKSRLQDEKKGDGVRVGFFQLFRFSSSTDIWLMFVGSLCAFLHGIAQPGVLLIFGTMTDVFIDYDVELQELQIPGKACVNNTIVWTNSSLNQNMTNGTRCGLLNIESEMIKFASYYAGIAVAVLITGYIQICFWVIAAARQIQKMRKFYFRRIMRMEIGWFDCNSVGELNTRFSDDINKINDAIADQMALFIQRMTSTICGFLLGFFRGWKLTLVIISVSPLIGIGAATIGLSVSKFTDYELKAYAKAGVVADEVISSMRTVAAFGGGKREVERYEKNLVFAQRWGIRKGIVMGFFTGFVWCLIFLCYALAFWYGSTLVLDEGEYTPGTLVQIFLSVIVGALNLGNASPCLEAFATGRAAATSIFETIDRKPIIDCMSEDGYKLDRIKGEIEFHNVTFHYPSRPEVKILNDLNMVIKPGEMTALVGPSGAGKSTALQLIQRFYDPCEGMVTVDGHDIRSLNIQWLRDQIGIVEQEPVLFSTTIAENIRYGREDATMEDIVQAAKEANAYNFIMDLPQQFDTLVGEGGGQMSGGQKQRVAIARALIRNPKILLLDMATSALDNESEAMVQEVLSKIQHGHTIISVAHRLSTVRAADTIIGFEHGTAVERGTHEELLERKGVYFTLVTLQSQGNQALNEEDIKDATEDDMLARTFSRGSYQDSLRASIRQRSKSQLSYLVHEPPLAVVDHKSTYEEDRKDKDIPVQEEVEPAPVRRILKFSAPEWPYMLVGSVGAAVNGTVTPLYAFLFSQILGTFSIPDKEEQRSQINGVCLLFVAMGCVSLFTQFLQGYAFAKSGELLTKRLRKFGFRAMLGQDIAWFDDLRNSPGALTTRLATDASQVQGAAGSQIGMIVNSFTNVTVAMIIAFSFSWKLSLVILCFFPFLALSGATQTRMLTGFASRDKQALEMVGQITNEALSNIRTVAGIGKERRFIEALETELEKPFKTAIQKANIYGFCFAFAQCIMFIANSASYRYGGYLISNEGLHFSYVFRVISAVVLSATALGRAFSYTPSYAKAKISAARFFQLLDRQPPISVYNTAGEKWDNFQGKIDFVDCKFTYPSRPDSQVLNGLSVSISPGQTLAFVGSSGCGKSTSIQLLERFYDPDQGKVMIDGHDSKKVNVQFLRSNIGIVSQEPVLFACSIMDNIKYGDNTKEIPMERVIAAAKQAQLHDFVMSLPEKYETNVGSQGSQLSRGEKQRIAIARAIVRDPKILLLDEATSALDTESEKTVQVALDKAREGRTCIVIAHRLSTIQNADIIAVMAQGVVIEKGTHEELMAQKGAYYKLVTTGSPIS
Summary of the method: (§2)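 MDCK II cells grown 2 days on Transwell inserts, then infected with E297G BSEP or GFP adenovirus (50 MOI). Compounds added 24 h later for 24 h. [3H]TC added basally. PS_apical is the steady-state transcellular rate over 2 h divided by the cellular [3H]TC concentration at 2 h. Mean ± SE of triplicates.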

Bile salt export pump [2] = target: T1, Bile salt export pump; test: Restoration of human BSEP E297G mutant trafficking to cell membrane in MDCK2 cells co-expressing NTCP assessed as accumulation of [3H]taurocholate at 10 uM preincubated for 24 hrs prior incubation with [3H]taurocholate measured after 2 hrs by liquid scintillation counting; type: cell membranes; conditions: mdck2, 2 h
Summary of the method: (§3)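 Human WT or E297G BSEP delivered by recombinant adenovirus (50 MOI) into MDCK II cells on 24-well plates, 1 day after seeding. GFP adenovirus serves as control. Compounds added 24 h post-infection for 24 h. Cells washed with Krebs–Henseleit buffer pH 7.4, then incubated with [3H]TC for 2 h and washed with ice-cold buffer. Lysed in 2 N HCl, neutralized with NaOH, counted by scintillation. Read-out is the BSEP/GFP accumulation ratio.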

Bile salt export pump [3] = target: T1, Bile salt export pump; test: Restoration of human BSEP E297G mutant trafficking to cell membrane in MDCK2 cells co-expressing NTCP assessed as decrease in [3H]taurocholate accumulation preincubated for 24 hrs prior incubation with [3H]taurocholate measured after 2 hrs by liquid scintillation counting; type: cell membranes; conditions: mdck2, 2 h; summary of the method: as §3
Bile salt export pump [4] = target: T1, Bile salt export pump; test: as §1, with “10 uM” for “1 mM”; type: cell-based; conditions: mdck2, 2 h; summary of the method: as §2
Bile salt export pump [5] = target: T1, Bile salt export pump; test: Restoration of human BSEP E297G mutant trafficking to cell membrane in MDCK2 cells co-expressing NTCP assessed as accumulation of [3H]taurocholate at 100 uM preincubated for 24 hrs prior incubation with [3H]taurocholate measured after 2 hrs by liquid scintillation counting; type: cell membranes; conditions: mdck2, 2 h
Bile salt export pump [6] = target: Bile salt export pump (Homo sapiens, UniProt O95342); test: Restoration of wild type human BSEP trafficking to cell membrane in MDCK2 cells co-expressing NTCP assessed as decrease in [3H]taurocholate accumulation at 10 to 100 uM preincubated for 24 hrs prior incubation with [3H]taurocholate measured after 2 hrs by liquid scintillation counting; type: cell membranes; conditions: mdck2, 2 h; summary of the method: as §3
Bile salt export pump (Homo sapiens, UniProt O95342), sequence (O95342 whole entry): as the sequence (O95342 whole entry E297G) above, with G297E counted along it

SMILES	Activity (Bile salt export pump [2]) [%]	also measured
O=C(O)CCCc1ccccc1	–	fold change (FC) (Bile salt export pump [1]): 3
CCCCN(C(=O)c1ccc(OCc2c(-c3c(Cl)cccc3Cl)noc2C(C)C)cc1Cl)c1cccc(C(=O)O)c1	49	–
CC(C)c1onc(-c2c(Cl)cccc2Cl)c1COc1ccc(C(=O)N(c2cccc(C(=O)O)c2)c2cccc3ccccc23)c(Cl)c1	59	–
CC(C)c1onc(-c2c(Cl)cccc2Cl)c1COc1ccc(C(=O)N(c2cccc(C(=O)O)c2)c2ccc3ccccc3c2)c(Cl)c1	70	–
CC(C)c1onc(-c2ccccc2)c1COc1ccc(C(=O)N(Cc2ccccc2)c2cccc(C(=O)O)c2)c(Cl)c1	64	–
CC(C)c1onc(-c2c(Cl)cccc2Cl)c1COc1ccc(C(=O)N(Cc2ccccc2)c2cccc(C(=O)O)c2)cc1	85	–
Cc1cccc(C)c1-c1noc(C(C)C)c1COc1ccc(C(=O)N(Cc2ccccc2)c2cccc(C(=O)O)c2)c(Cl)c1	93	–
CC(C)c1onc(-c2c(Cl)cccc2Cl)c1COc1ccc(C(=O)N(Cc2ccccc2)c2ccccc2C(=O)O)c(Cl)c1	80	–
CC(C)c1onc(-c2c(Cl)cccc2Cl)c1COc1ccc(C(=O)N(Cc2ccccc2)c2ccc(C(=O)O)cc2)c(Cl)c1	35	–
COC(=O)c1cccc(N(Cc2ccccc2)C(=O)c2ccc(OCc3c(-c4c(Cl)cccc4Cl)noc3C(C)C)cc2Cl)c1	93	–
CC(C)c1onc(-c2c(Cl)cccc2Cl)c1COc1ccc(/C=C/c2cccc(C(=O)O)c2)c(Cl)c1	33	Activity (Bile salt export pump [3]): Dose-dependent effect
CC(C)c1onc(-c2c(Cl)cccc2Cl)c1COc1ccc(C(=O)Nc2cccc(C(=O)O)c2)c(Cl)c1	111	–
CC(C)c1onc(-c2c(Cl)cccc2Cl)c1COc1ccc(C(=O)N(Cc2ccccc2)c2cccc(C(=O)O)c2)c(Cl)c1	31	Activity (Bile salt export pump [3]): Dose-dependent effect; fold change (FC) (Bile salt export pump [4]): 7
CC(C)c1onc(-c2c(Cl)cccc2Cl)c1COc1ccc(C(=O)N(CCc2ccccc2)c2cccc(C(=O)O)c2)c(Cl)c1	53	–
CC(C)c1onc(-c2c(Cl)cccc2Cl)c1COc1ccc(C(=O)N(C)c2cccc(C(=O)O)c2)c(Cl)c1	66	–
C[C@H](CCC(=O)O)[C@H]1CC[C@H]2[C@@H]3[C@H](O)C[C@@H]4C[C@H](O)CC[C@]4(C)[C@H]3CC[C@]12C [CHENODIOL]	50	Activity (Bile salt export pump [5]): 46%
C[C@H](CCC(=O)O)[C@H]1CC[C@H]2[C@@H]3[C@H](O)C[C@@H]4C[C@H](O)CC[C@]4(C)[C@H]3C[C@H](O)[C@]12C [CHOLIC ACID]	73	Activity (Bile salt export pump [6]): Active; Activity (Bile salt export pump [5]): 40%
C[C@H](CCC(=O)O)[C@H]1CC[C@H]2[C@@H]3CC[C@@H]4C[C@H](O)CC[C@]4(C)[C@H]3C[C@H](O)[C@]12C [DEOXYCHOLIC ACID]	–	Activity (Bile salt export pump [5]): 65%
C[C@H](CCC(=O)NCC(=O)O)[C@H]1CC[C@H]2[C@@H]3[C@H](O)C[C@@H]4C[C@H](O)CC[C@]4(C)[C@H]3C[C@H](O)[C@]12C [GLYCOCHOLIC ACID]	–	Activity (Bile salt export pump [5]): 108%
C[C@H](CCC(=O)O)[C@H]1CC[C@H]2[C@@H]3[C@@H](O)C[C@@H]4C[C@H](O)CC[C@]4(C)[C@H]3CC[C@]12C [URSODIOL]	76	Activity (Bile salt export pump [5]): 43%
